Data taken from ChEMBL document CHEMBL1147042, “Modafinil enhances thalamocortical activity by increasing neuronal electrotonic coupling” (2007).
Calls of active or inactive are those of the source. The rule behind the calls is not given here.

How the values were obtained:
Cortex [1] = test: Induction of 10-Hz shock-stimulated Sprague-Dawley rat cortical activity assessed as increase in peak amplitude at 0.2 uM after 15 mins by voltage-sensitive dye imaging method; assay type: functional
How it was run: (§1)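 Rat barrel-cortex slices (300–450 μm) came from Sprague–Dawley rats of either sex, P10–18. Slices recovered at 35°C for ≥30 min, then were held in oxygenated ACSF (pH 7.4) at 32°C. Staining used RH 414 or di-4-ANEPPS (0.025 mg/ml). White matter was stimulated at 10 Hz or 40 Hz. Modafinil was applied for 15 min. Optical response was taken as fractional fluorescence ΔF/F.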

Cortex [2] = test: Induction of 10-Hz shock-stimulated Sprague-Dawley rat cortical activity assessed as increase in slope of rising phase at 0.2 uM after 15 mins by voltage-sensitive dye imaging method; assay type: functional; how it was run: as §1
Thalamocortex [3] = test: Induction of 10-Hz shock-stimulated C57BL/6 mouse thalamocortical activity assessed as increase in peak amplitude at 100 uM after 15 mins by voltage-sensitive dye imaging method; assay type: functional, Brain
How it was run: (§2)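 Thalamocortical slices (350–400) came from C57BL/6 mice of either sex, P7–20, anesthetized with pentobarbital 120 mg/kg i.p. Slices recovered at 35°C for ≥30 min, then sat in oxygenated ACSF (pH 7.4) at 32°C. They were stained with RH 414 or di-4-ANEPPS (0.025 mg/ml). White matter received 10-Hz and/or 40-Hz electrical stimulation. Modafinil was bath-perfused and read at 15 min. Signal was ΔF/F.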

Rattus norvegicus [4] = species on record: Rattus norvegicus; test: Reduction of input resistance in Long-Evans rat inferior olivary neurons at 150 uM relative to control by single-patch clamp method; assay type: functional
How it was run: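 Input resistance was probed with hyperpolarizing current pulses before and after local application of modafinil (100–150 μM).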

Thalamocortex [5] = test: Effect on excitatory synaptic transmission in C57BL/6 mouse thalamocortical slices assessed as increase in input conductance in presence of GABAA, GABAB and NMDA blockers by single patch clamp recording; assay type: functional, Brain
Rattus norvegicus [6] = species on record: Rattus norvegicus; test: Increase in electronic coupling of Long-Evans rat inferior olivary neurons in presence of CaMK2 inhibitor KN93 by single-patch clamp method; assay type: functional
Rattus norvegicus [7] = species on record: Rattus norvegicus; test: Increase in electronic coupling in Sprague-Dawley rat cortical interneurons assessed as input conductance change at 50 uM by […]; assay type: functional
Cortex [8] = test: Induction of 10-Hz shock-stimulated Sprague-Dawley rat cortical activity assessed as increase in peak amplitude at 100 uM after 15 mins by voltage-sensitive dye imaging method; assay type: functional; how it was run: as §1
Rattus norvegicus [9] = species on record: Rattus norvegicus; test: Reversal of increase in electronic coupling in Sprague-Dawley rat cortical interneurons assessed as input conductance change at 50 uM in presence of gap junction inhibitor mefloquine by […]; assay type: functional
Cortex [10] = test: Induction of 10-Hz shock-stimulated Sprague-Dawley rat cortical activity assessed as increase in slope of rising phase after 15 mins by voltage-sensitive dye imaging method; assay type: functional; how it was run: as §1
Thalamocortex [11] = test: Induction of 10-Hz shock-stimulated C57BL/6 mouse thalamocortical activity assessed as increase in peak amplitude at 0.2 uM after 15 mins by voltage-sensitive dye imaging method; assay type: functional, Brain; how it was run: as §2
Thalamocortex [12] = test: Induction of 40-Hz shock-stimulated C57BL/6 mouse thalamocortical activity assessed as increase in peak amplitude at 100 uM after 15 mins by voltage-sensitive dye imaging method; assay type: functional, Brain; how it was run: as §2
Thalamocortex [13] = test: Induction of 40-Hz shock-stimulated C57BL/6 mouse thalamocortical activity assessed as increase in slope of rising phase at 0.2 uM after 15 mins by voltage-sensitive dye imaging method; assay type: functional, Brain; how it was run: as §2
[14] = Increase in electronic coupling in Sprague-Dawley rat cortical interneurons assessed as coupling coefficient at 100 uM by […]; assay type: functional
Cortex [15] = test: Induction of 40-Hz shock-stimulated Sprague-Dawley rat cortical activity assessed as increase in peak amplitude at 0.2 uM after 15 mins by voltage-sensitive dye imaging method; assay type: functional; how it was run: as §1
Thalamocortex [16] = test: Induction of 40-Hz shock-stimulated C57BL/6 mouse thalamocortical activity assessed as increase in peak amplitude at 0.2 uM after 15 mins by voltage-sensitive dye imaging method; assay type: functional, Brain; how it was run: as §2
Rattus norvegicus [17] = species on record: Rattus norvegicus; test: Increase in electronic coupling of Long-Evans rat inferior olivary neurons at 150 uM by single-patch clamp method; assay type: functional
How it was run: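 Paired patch recording was done at 32°C in ACSF. Hyperpolarizing current was injected into one neuron of a pair. Coupling coefficient = coupled-cell response ÷ injected-cell response, averaged over 10–20 trials. Measured before and after 150 μM modafinil; n = 7 pairs.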

Thalamocortex [18] = test: Induction of 10-Hz shock-stimulated C57BL/6 mouse thalamocortical activity assessed as increase in slope of rising phase at 0.2 uM after 15 mins by voltage-sensitive dye imaging method; assay type: functional, Brain; how it was run: as §2
Thalamocortex [19] = test: Effect on C57BL/6 mouse thalamocortical activity in presence of CaMK2 inhibitor KN93 by voltage-sensitive dye imaging method; assay type: functional; conditions: Brain
Cortex [20] = test: Induction of 40-Hz shock-stimulated Sprague-Dawley rat cortical activity assessed as increase in slope of rising phase at 0.2 uM after 15 mins by voltage-sensitive dye imaging method; assay type: functional; how it was run: as §1
Thalamocortex [21] = test: Induction of 40-Hz shock-stimulated C57BL/6 mouse thalamocortical activity assessed as increase in slope of rising phase after 15 mins by voltage-sensitive dye imaging method; assay type: functional, Brain; how it was run: as §2
Thalamocortex [22] = test: Effect on paired-pulse ventrobasal stimulation induced excitatory postsynaptic current in 40-Hz shock-stimulated C57BL/6 mouse thalamocortical slices; assay type: functional, tissue-based; conditions: Brain
Thalamocortex [23] = test: Induction of 10-Hz shock-stimulated C57BL/6 mouse thalamocortical activity assessed as increase in slope of rising phase after 15 mins by voltage-sensitive dye imaging method; assay type: functional, Brain; how it was run: as §2
Cortex [24] = test: Induction of 40-Hz shock-stimulated Sprague-Dawley rat cortical activity assessed as increase in peak amplitude at 100 uM after 15 mins by voltage-sensitive dye imaging method; assay type: functional; how it was run: as §1
Cortex [25] = test: Induction of 40-Hz shock-stimulated Sprague-Dawley rat cortical activity assessed as increase in slope of rising phase after 15 mins by voltage-sensitive dye imaging method; assay type: functional; how it was run: as §1
Thalamocortex [26] = test: Effect on C57BL/6 mouse thalamocortical activity in presence of PKA inhibitor KT5720 by voltage-sensitive dye imaging method; assay type: functional; conditions: Brain

## NC(=O)C[S+]([O-])C(c1ccccc1)c1ccccc1 (stereo unspecified) [MODAFINIL]
Cortex [1]
  Activity: 70%
Cortex [2]
  Activity: 67%
Thalamocortex [3]
  Activity: 65%
Rattus norvegicus [4]
  Activity: Active
Thalamocortex [5]
  Activity: 31%
Rattus norvegicus [6]
  Activity: inactive
Rattus norvegicus [7]
  Activity: Active
Cortex [8]
  Activity: 65%
Rattus norvegicus [9]
  Activity: Active
Cortex [10]
  Activity: 31%
Thalamocortex [11]
  Activity: 70%
Thalamocortex [12]
  Activity: 75%
Thalamocortex [13]
  Activity: 35%
[14]
  Activity: 70%
Cortex [15]
  Activity: 75%
Thalamocortex [16]
  Activity: 75%
Rattus norvegicus [17]
  Activity: Active
Thalamocortex [18]
  Activity: 67%
Thalamocortex [19]
  Activity: inactive
Cortex [20]
  Activity: 35%
Thalamocortex [21]
  Activity: 32%
Thalamocortex [22]
  Activity: inactive
Thalamocortex [23]
  Activity: 31%
Cortex [24]
  Activity: 75%
Cortex [25]
  Activity: 32%
Thalamocortex [26]
  Activity: Active
